Results reported in ChEMBL document CHEMBL2440065, “Identification of a novel benzoxazolone derivative as a selective, orally active 18 kDa translocator protein (TSPO) ligand” (J Med Chem, 2013).
≈ marks a conversion by molar mass, not a printed value.

How the values were obtained:
Mus musculus [1] = experiment: Neurotoxicity in ddY mouse assessed as elongation of hexobarbital-induced sleep at 0.3 to 3 mg/kg, po after 1 hr; format: toxicity, organism-based; parameters: dose 0.3-3 mg/kg, route oral; conditions: in vivo
Mus musculus [2] = experiment: Neurotoxicity in ddY mouse assessed as reduction in locomotor activity at 3 to 30 mg/kg, po after 1 hr; format: toxicity, organism-based; parameters: dose 3-30 mg/kg, route oral; conditions: in vivo
Rattus norvegicus [3] = experiment: Neurotoxicity in Wistar rat assessed as memory impairment at 1 to 30 mg/kg, po after 1 hr by passive avoidance test; format: toxicity, organism-based; parameters: dose 1-30 mg/kg, route oral; conditions: in vivo
Mus musculus [4] = experiment: Neurotoxicity in ddY mouse assessed as motor impairment at 3 to 30 mg/kg, po after 1 hr by horizontal rotarod test; format: toxicity, organism-based; parameters: dose 3-30 mg/kg, route oral; conditions: in vivo
[5] = Solubility of the compound at pH 2.5 by HPLC analysis; format: physicochemical; conditions: buffer
In short: (§1)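 Compound (1 mg) shaken in 0.4 mL buffered solution at pH 7.4 or pH 2.5, then centrifuged; dissolved compound in the supernatant quantified by HPLC.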

[6] = Displacement of [3H]batrachotoxin from rat brain sodium channel site 2; format: tissue-based
[7] = Solubility of the compound at pH 7.4 by HPLC analysis; format: physicochemical; conditions: buffer; in short: as §1
[8] = Metabolic stability in rat liver S9 fraction assessed as compound remaining at 1 uM after 30 mins in presence of NADPH; format: ADME, subcellular; conditions: read-out: Stability
Translocator protein [9] = target: Translocator protein (Rattus norvegicus, UniProt P16257); experiment: Displacement of [3H]PK11195 from Sprague-Dawley rat kidney TSPO after 1 hr by liquid scintillation counting analysis
Sequence of Translocator protein (Rattus norvegicus, UniProt P16257) (P16257 whole entry, looked up): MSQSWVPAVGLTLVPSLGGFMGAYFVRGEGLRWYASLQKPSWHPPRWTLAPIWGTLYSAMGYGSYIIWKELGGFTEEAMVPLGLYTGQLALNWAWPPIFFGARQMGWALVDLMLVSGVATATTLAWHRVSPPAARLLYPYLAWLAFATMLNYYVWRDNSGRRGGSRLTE

[10] = Metabolic stability in human liver S9 fraction assessed as compound remaining at 1 uM after 30 mins; format: ADME, subcellular; conditions: read-out: Stability
Translocator protein [11] = target: Translocator protein (Homo sapiens, UniProt P30536); experiment: Displacement of [3H]PK11195 from TSPO in human U-87 MG cells after 1 hr by liquid scintillation counting analysis; format: cell-based
Sequence of Translocator protein (Homo sapiens, UniProt P30536) (P30536 whole entry): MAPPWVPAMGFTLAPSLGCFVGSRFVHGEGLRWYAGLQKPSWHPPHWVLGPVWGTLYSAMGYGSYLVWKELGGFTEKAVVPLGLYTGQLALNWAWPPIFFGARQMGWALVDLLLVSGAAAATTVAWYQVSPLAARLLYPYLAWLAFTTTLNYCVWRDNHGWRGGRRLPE

[12] = target: Amine oxidase [flavin-containing] A (Homo sapiens, UniProt P21397); experiment: Inhibition of human MAO-A at 10 uM
Sequence of Amine oxidase [flavin-containing] A (P21397 whole entry): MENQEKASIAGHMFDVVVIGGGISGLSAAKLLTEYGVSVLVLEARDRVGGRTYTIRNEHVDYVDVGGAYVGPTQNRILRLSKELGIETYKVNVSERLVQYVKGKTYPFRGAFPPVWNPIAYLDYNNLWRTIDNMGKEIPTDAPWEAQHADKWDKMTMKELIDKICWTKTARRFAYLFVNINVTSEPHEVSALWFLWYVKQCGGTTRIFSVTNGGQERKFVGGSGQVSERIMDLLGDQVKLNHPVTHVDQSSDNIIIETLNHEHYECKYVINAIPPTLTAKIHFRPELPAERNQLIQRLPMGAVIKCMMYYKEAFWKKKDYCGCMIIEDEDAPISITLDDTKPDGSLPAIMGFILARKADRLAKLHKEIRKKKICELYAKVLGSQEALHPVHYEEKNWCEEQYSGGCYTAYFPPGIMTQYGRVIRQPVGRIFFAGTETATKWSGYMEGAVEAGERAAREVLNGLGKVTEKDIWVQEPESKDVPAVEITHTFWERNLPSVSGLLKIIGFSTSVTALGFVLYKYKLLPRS

Mus musculus [13] = experiment: Neurotoxicity in ddY mouse assessed as motor impairment at 10 to 100 mg/kg, po after 1 hr by horizontal rotarod test; format: toxicity, organism-based; parameters: dose 10-100 mg/kg, route oral; conditions: in vivo
[14] = Ratio of drug level in brain to blood in rat at 10 mg/kg, po; format: ADME, organism-based; parameters: dose 10 mg/kg, route oral
In short: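 Rats dosed orally at 10 mg/kg (HCl salt); brain and blood drug concentrations measured and expressed as brain/blood ratio.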

Mus musculus [15] = experiment: Neurotoxicity in ddY mouse assessed as elongation of hexobarbital-induced sleep at 300 mg/kg, po after 1 hr relative to diazepam; format: toxicity, organism-based; parameters: dose 300 mg/kg, route oral; conditions: in vivo
Mus musculus [16] = experiment: Neurotoxicity in ddY mouse assessed as reduction in locomotor activity at 10 to 100 mg/kg, po after 1 hr; format: toxicity, organism-based; parameters: dose 10-100 mg/kg, route oral; conditions: in vivo
Rattus norvegicus [17] = experiment: Neurotoxicity in Wistar rat assessed as memory impairment at 3 to 30 mg/kg, po after 1 hr by passive avoidance test; format: toxicity, organism-based; parameters: dose 3-30 mg/kg, route oral; conditions: in vivo
Mus musculus [18] = experiment: Neurotoxicity in ddY mouse assessed as motor impairment at 300 mg/kg, po after 1 hr by horizontal rotarod test; format: toxicity, organism-based; parameters: dose 300 mg/kg, route oral; conditions: in vivo
[19] = Solubility of the compound at pH 6.8; format: physicochemical; conditions: buffer
In short: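 Solubility measured in pH 6.8 buffer containing bile acids; compound tested as free base and as HCl salt.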

For `CN1C(=O)CN=C(c2ccccc2)c2cc(Cl)ccc21` [DIAZEPAM], the Activity (Mus musculus [1]) was “Toxic”, the Activity (Mus musculus [2]) was “Toxic” and the Activity (Rattus norvegicus [3]) was “Toxic”. The Activity (Mus musculus [4]) was “Toxic”.
In the case of `CN(C(=O)Cn1c(=O)oc2ccc(-c3cccnc3)cc21)c1ccc(C(F)(F)F)cc1`, the solubility [5] is reported as 420 µg/mL (≈ 983 µM), the IC50 [6] is reported as over 10000 nM and the solubility [7] is reported as 1 µg/mL (≈ 2.34 µM). For the same molecule, the remaining at 0.5 h, 1 µM [8] was 38%, the Ki (Translocator protein [9]) was 8.6 nM and the remaining at 0.5 h, 1 µM [10] was 84%. The Ki (Translocator protein [11]) was 8 nM and the “inhibition (INH)” value [12] was “Not Active”.
In the case of `CN(C(=O)Cn1c(=O)oc2ccc(-c3cccnc3)cc21)c1ccc(C(F)(F)F)cc1.Cl`, the Activity (Mus musculus [13]) is reported as “Non-toxic”, the Kp [14] is reported as 1.2 and the Activity (Mus musculus [15]) is reported as “Non-toxic”. For the same molecule, the Activity (Mus musculus [16]) was “Non-toxic” and the Activity (Rattus norvegicus [17]) was “Non-toxic”.
In the case of `CN(C(=O)Cn1c(=O)oc2ccc(-c3ccc(OC(F)(F)F)cc3)cc21)c1cccnc1.Cl`, the Activity (Mus musculus [18]) is reported as “Toxic”, the solubility [19] is reported as 23 µg/mL and the Kp [14] is reported as 1.3.
